Laboratory results taken from PubChem BioAssay AID504383 (The Scripps Research Institute Molecular Screening Center, 2011).
Out of some 2,500 compounds screened, about 1,200 (48%) were called active.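 The calls were made as follows: active = mean activation above the low control average plus 3 SD, as set in the primary screen (cut at about 12% in these data); inactive = the rest.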 So high a share suggests a set chosen from earlier hits. Some of the results follow.

Target: Troponin I, cardiac muscle (Homo sapiens) + Troponin T, cardiac muscle (Homo sapiens) + Troponin C, slow skeletal and cardiac muscles (Homo sapiens) (UniProt P19429+P45379+P63316)
Experiment: cardiac RTF calcium sensitivity activators, confirmation, biochemical, IANBD-TnC fluorescence, triplicate (AID 504383);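 also: 0% = DMSO at 0.472 mM calcium and 100% = DMSO at 2.9 mM calcium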
Conditions: IANBD-labeled cardiac RTF, Ca2+ sensitivity fluorescence; at 7.2 µM; hits give high values; scaled from EC20 to saturating calcium; tested at EC20 calcium, 0.472 mM
Summary of the method: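 material = labelled regulated thin filaments | probe or stimulus = Ca2+ 0.472 mM, EC20 level | dosing = single nominal compound dose of 7.2 µM | schedule = 15 min at 25 °C | signal = fluorescence intensity of labelled filaments | evaluation = fluorescence gain scaled between EC20 and EC100 calcium controls | benchmarks = low control EC20 calcium, high control EC100 calcium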

**Q.** With `N#C/C(=C(/O)COC(=O)c1ccccc1O)c1nc2ccccc2s1` as the compound, how does the activation read?
**A.** The activation was 5.53% (inactive).

**Q.** For `O=C(Cn1ncc2c3ccccc3n(Cc3cccc(Cl)c3)c2c1=O)NCC1CCCO1` (stereo not given), which activation is on record?
**A.** Its activation is 5.86% (inactive).

**Q.** How did the activation turn out when `Cc1ccc(C(=O)NNC(=O)CSc2nnc(-c3ccncc3)n2-c2ccc(C)cc2)cc1` was run?
**A.** Its activation is 7.51% (inactive).

**Q.** For `O=C(NCc1cccc(F)c1)c1cccc2c1C(=O)c1ccc(N3CCC(Cc4ccccc4)CC3)cc1S2(=O)=O`, which activation is on record?
**A.** Its activation is 14.5% (active).

**Q.** With `N#C/C(=C(/O)COC(=O)COc1ccc(Cl)cc1)c1nc2ccccc2[nH]1` as the compound, how does the activation read?
**A.** Its activation is 13.2% (active).

**Q.** How did the activation turn out when `CC1=N/C(=C/c2ccc([N+](=O)[O-])cc2)C(=O)N1c1ccc(Cl)cc1Cl` was run?
**A.** The activation was 6.42% (inactive).

**Q.** With `CC(=O)c1nnn(-c2nc(N3CCCC3)nc(N(c3ccccc3)c3ccccc3)n2)c1C` as the compound, how does the activation read?
**A.** The activation was 5.27% (inactive).

**Q.** Which activation does the source give for `O=C(Nc1ccccc1-c1ccccc1)c1ccc(Cl)c([N+](=O)[O-])c1` here?
**A.** The activation was 48.5% (active).

**Q.** With `CCOC(=O)c1c(C)[nH]c(C2=NNC(=NC(C)COC)SC2)c1C` (stereo not given) as the compound, how does the activation read?
**A.** The activation was 81% (active).

**Q.** How did the activation turn out when `Cc1ccc(NC(=O)CC2SC3=NCCCN3C2=O)c(C)c1` (stereo not given) was run?
**A.** Its activation is 9.67% (inactive).

**Q.** `Cc1ccc2[nH]c(C)c(/C=C/c3cc[n+](C)cc3)c2c1` was tested. Which activation did it give?
**A.** Its activation is 171% (active).

**Q.** Which activation does the source give for `COc1ccc2nc3ccccc3nc2c1NC(=O)c1ccc(Br)cc1` here?
**A.** Its activation is 139% (active).

**Q.** `O=C(NN1C(=O)c2ccccc2NC1c1ccco1)c1ccccc1` (stereo not given) was tested. Which activation did it give?
**A.** Its activation is 3.92% (inactive).

**Q.** Which activation does the source give for `COc1ccc(NC(=O)c2cc(C)on2)cc1OC` here?
**A.** The activation was 6.63% (inactive).

**Q.** How did the activation turn out when `CSCCC(NC(=O)c1ccc(Cl)cc1)C(=O)OCC(=O)c1ccc[nH]1` (stereo not given) was run?
**A.** Its activation is 9.46% (inactive).

**Q.** Which activation does the source give for `CC(C)Oc1ccc(/C(O)=C2/C(=O)C(=O)N(CCN3CCNCC3)C2c2cccc([N+](=O)[O-])c2)cc1` (stereo not given) here?
**A.** The activation was 6.36% (inactive).

**Q.** With `CN(C)c1ccc(/C=C/c2cc[n+](C)c3ccccc23)cc1` as the compound, how does the activation read?
**A.** The activation was 6.25% (inactive).

**Q.** `Cn1c(=O)cc(N)n(Cc2ccccc2)c1=O` was tested. Which activation did it give?
**A.** Its activation is 42.5% (active).

**Q.** Which activation does the source give for `Cn1c(/C(C#N)=C/c2ccc(-c3ccc(S(N)(=O)=O)cc3)o2)nc2ccccc21` here?
**A.** The activation was 9.43% (inactive).

**Q.** For `CC(C)(C)c1cc(NCc2ccccn2)n2ncc(-c3ccc(Cl)cc3)c2n1`, which activation is on record?
**A.** The activation was 7.76% (inactive).

**Q.** Which activation does the source give for `O=C(Cc1ccccc1Cl)Nc1cccnc1` here?
**A.** Its activation is 22.6% (active).

**Q.** For `Oc1[nH]c(=S)sc1/C=C1\C(c2ccccc2)=Nc2ccccc21`, which activation is on record?
**A.** The activation was 10% (inactive).

**Q.** For `CCOC(=O)COn1c(=O)c(-c2cc3ccccc3o2)[n+]([O-])c2ccccc21`, which activation is on record?
**A.** The activation was 2.03% (inactive).

**Q.** How did the activation turn out when `CCCOc1ccc(N)cc1N` was run?
**A.** The activation was 10.4% (inactive).

**Q.** Which activation does the source give for `CC(=O)c1cccc(NC(=S)NC2CCCCC2)c1` here?
**A.** Its activation is 8.2% (inactive).
